Source: PubChem BioAssay (several laboratories)
In the library only some 4.8% were active in any assay of this set; here they are far more common.
NF-kB expr up – compounds increasing NF-kB expression in human neuronal cells; NF-kB reporter expression; stronger effect = higher value; fold change at 12.5 µM; actives 1.6% (n = 190,000); AID 1239; in the data active means fold change above about 3.3
APP transl inh – APP translation inhibition; inhibition, % at 2 µM; SH-SY5Y APP 5'UTR-luciferase reporter, luminescence; actives 0.82% (n = 190,000);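 active means inhibition above a set limit, derived from the sample mean plus 3 SD, cut at about 45% in these data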
FLuc stim CS – firefly luciferase counter-screen for stimulation assays. 200,000 tested, under 10 active. ATPlite luciferase biochemical, luminescence, 10 min; 0 = ATP-free wells, 1 = DMSO control. AID 1027. activation factor at 10 µM. P08659;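 active means luciferase activation factor, scaled between plate controls, of at least 2 with compound at 10 µM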
Target sequence (P08659 whole entry, looked up): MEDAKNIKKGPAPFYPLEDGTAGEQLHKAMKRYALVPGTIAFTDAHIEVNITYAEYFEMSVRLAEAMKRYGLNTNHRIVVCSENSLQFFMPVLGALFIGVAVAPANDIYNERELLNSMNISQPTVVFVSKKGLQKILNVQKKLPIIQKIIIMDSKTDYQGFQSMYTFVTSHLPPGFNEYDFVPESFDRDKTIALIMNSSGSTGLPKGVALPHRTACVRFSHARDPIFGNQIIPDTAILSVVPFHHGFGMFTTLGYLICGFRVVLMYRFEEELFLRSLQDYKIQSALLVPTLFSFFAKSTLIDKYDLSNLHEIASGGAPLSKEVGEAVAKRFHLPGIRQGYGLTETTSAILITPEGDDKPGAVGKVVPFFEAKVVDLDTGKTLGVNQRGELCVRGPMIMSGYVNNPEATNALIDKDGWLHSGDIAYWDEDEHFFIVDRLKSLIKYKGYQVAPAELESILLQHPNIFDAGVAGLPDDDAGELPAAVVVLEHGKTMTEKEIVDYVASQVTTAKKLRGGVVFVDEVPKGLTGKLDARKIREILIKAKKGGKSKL
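Assay system: Luciferase/luciferin detection reagent, cell-free biochemical luciferase assay / Also added: ATP substrate / Schedule: 10 min at ambient temperature / Measured by: luminescence measurement of luciferase light output / Benchmarks: low control with PBS replacing ATP, high control enzyme plus ATP without compound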
STAT1 activator – activators of IFN-gamma induced STAT1 signaling. NIH 3T3 STAT1-luciferase reporter, luminescence; 100% = IFN-gamma alone, no compound. activation (% of control), % at 5.5 µM. actives 2.6% (n = 200,000);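 active means activation above the screen-wide mean activation plus 3 SD, cut at about 130% in these data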;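 further: raw ratio to IFN-gamma control signal so 100% means no change and 0% no light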
FLuc inhib CS – Photinus pyralis luciferase inhibition counter-screen | P08659 | ATPLite firefly luciferase biochemical luminescence, 10 min | inhibition, % at 10 µM | actives 1.5% (n = 200,000);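 active means inhibition above about 50% when tested at 10 µM, limit read from the data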
APP 5'UTR act – APP 5'UTR luciferase reporter activation | activation, % at 2 µM | actives 1% (n = 190,000) | SH-SY5Y APP 5'UTR luciferase reporter, luminescence; zero percent = DMSO vehicle wells | AID 1276;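 active means activation above a set limit, based on mean plus 3 SD of controls, cut at about 140% in these data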
STAT1 activ conf – confirmation of STAT1 signaling activators; NIH 3T3 STAT1-luciferase reporter, IFN-gamma potentiation, luminescence; 100% = IFN-gamma EC80 alone, no compound; actives 97% (n = 1,200); AID 1262; shares compounds with STAT1 activator; activation (% of control), % at 5.7 µM;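 active means activation above a set limit carried over from the earlier primary STAT1 screen, cut at about 140% in these data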;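 further: simple ratio to median IFN-gamma plus DMSO wells so 0% means no light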
NFkB act – activates NF-kappaB, counter-screen to STAT1 activators. shares compounds with STAT1 activator. HEK293T NF-kB luciferase reporter, TNF-alpha stimulated, luminescence; 100% = TNF-alpha with vehicle only. activation (% of control), % at 5.7 µM. actives 43% (n = 1,200);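 active means activation above the mean of solvent-only control wells plus 3 SD, set per campaign, cut at about 130% in these data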;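 further: TNF-alpha given at a submaximal dose yielding about 80% of full reporter signal; values are well signal over median control so 100% means no change and 0% no light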
STAT3 act 2 – counter-screen for STAT1 activators: human STAT3 activation; shares compounds with STAT1 activator; U3A cells STAT3-luciferase reporter, IL-6, luminescence; cells lack STAT1; 100 = IL-6 alone, no compound effect; activation (% of control), % at 5.7 µM; actives 46% (n = 1,200); AID 1316;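 active means activation above the solvent-only control well mean plus 3 SD, set per plate batch, cut at about 110% in these data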;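 further: 0% = no luminescence and 100% = median IL-6 plus DMSO wells; higher means more STAT3 reporter activation so hits are non-selective activators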
The depositor's hits bear a star; . = not tested or not shown.

SMILES	NF-kB expr up	APP transl inh	FLuc stim CS	STAT1 activator	FLuc inhib CS	APP 5'UTR act	STAT1 activ conf	NFkB act	STAT3 act 2
CC(C)CN(C(=O)COC(=O)c1c(Cl)ccc(Cl)c1Cl)C1CCS(=O)(=O)C1 (stereo not given)	0.86	-7.5	1	103.6	-2.4	7.5	.	.	.
O=C(NC(=S)Nc1ccccn1)c1ccc([N+](=O)[O-])cc1	2.08	-127.4	0.4	181.8*	59.4*	127.4	191.2*	128.0	107.3
CCN(CC)c1ccc(C(=O)OCC(=O)Nc2sccc2C#N)cc1	2.11	-45.4	1	123.0	0.6	45.4	.	.	.
O=C(COC(=O)c1ccc(S(=O)(=O)N2CCOCC2)cc1)NCc1cccs1	0.84	-7.3	1	104.0	-4.3	7.3	.	.	.
CC(=O)c1c(C)[nH]c(C(=O)CSc2nnc(C)s2)c1C	1.28	-22.0	1	99.0	-1.7	22.0	.	.	.
CCc1nnc(NC(=O)CSc2nnc(C)n2-c2ccc(C)cc2)s1	1.04	-3.5	1	100.0	-2.5	3.5	.	.	.
Cc1ccc(NC(=O)/C(C#N)=C/c2cccs2)c(C)c1	3.88*	-90.4	0.9	160.5*	10.5	90.4	171.3*	143.8*	107.0
O=C(COC(=O)CCS(=O)(=O)c1ccc(Cl)cc1)NC1CCCCC1	1.19	11.5	1	102.3	-2.8	-11.5	.	.	.
CCOC(=O)c1c(C)[nH]c(C(=O)OCCOc2ccccc2C)c1C	3.37*	-117.9	0.9	158.8*	6.6	117.9	182.6*	125.4	122.6*
Cc1cccc(Nc2n[nH]c(C)c2[N+](=O)[O-])c1	3.74*	-100.7	0.9	156.2*	12.4	100.7	192.5*	132.0	105.7
COc1ccc(/C=N/NC(=O)c2[nH]ncc2Br)c(OC)c1	1.83	-25.6	0.2	155.0*	84.7*	25.6	162.3*	121.9	113.9*
Cc1ccc(C(=O)Nc2nnc(C)s2)o1	1.17	10.3	1	107.4	-4.3	-10.3	.	.	.
Cn1c(=NC(=O)c2ccccc2[N+](=O)[O-])sc2cc(S(C)(=O)=O)ccc21	1.34	-177.9	0.8	176.9*	20.6	177.9*	248.7*	117.0	107.5
CNC(=S)Nc1ccc(OC(F)(F)F)cc1	1.05	-0.6	1	102.1	4.1	0.6	.	.	.
Cc1nc2ccccn2c1C(=O)NN	1.02	-1.9	1	106.3	1.1	1.9	.	.	.
Cc1ccccc1C(=O)O/N=C1\CCS(=O)(=O)c2sccc21	5.85*	-0.4	0.8	219.9*	16.5	0.4	224.8*	146.2*	110.9*
Cc1cc(C(=O)COC(=O)c2cc(Cl)ccc2N)c(C)n1Cc1ccco1	2.05	-170.6	0.7	156.4*	33.7	170.6*	185.0*	128.0	114.8*
COc1ccc(-n2ncc3c(NCC(C)C)ncnc32)cc1	6.97*	-195.4	0.3	166.3*	70.7*	195.4*	259.9*	117.7	97.7
COc1ccc(C(=O)Nc2nc3ccc(S(C)(=O)=O)cc3s2)cc1OC	0.57	-8.6	1	103.4	3.5	8.6	.	.	.
Cc1c(NC(=O)c2ccc(-c3cccc([N+](=O)[O-])c3)o2)c(=O)n(-c2ccccc2)n1C	1.49	7.7	1	97.2	-3.4	-7.7	.	.	.
O=C(O)C1=C(OCc2ccccc2)C(=O)NCC1	1.02	-26.7	1	102.6	-3.2	26.7	.	.	.
CCCCNc1ncnc2c1cnn2-c1ccc(Cl)cc1	7.2*	33.5	0.8	158.0*	17.2	-33.5	249.2*	140.2*	105.7
Cc1ccc(-c2nc3cc(NC(=O)C(C)C)ccc3o2)cc1	2.85	-147.0	0.6	187.6*	41.6	147.0*	321.3*	126.2	103.7
C/C(CCc1ccc2c(c1)OCO2)=N\N=C1\NC(=O)CC(C(=O)Nc2ccccc2F)S1 (stereo not given)	1.23	6.4	1	96.0	-3.0	-6.4	.	.	.
O=c1[nH]c(-c2ccccn2)nc2sc(-c3ccccc3)cc12	1.57	26.6	0.6	297.6*	38.1	-26.6	473.2*	225.0*	119.5*
SMILES	NF-kB expr up	APP transl inh	FLuc stim CS	STAT1 activator	FLuc inhib CS	APP 5'UTR act	STAT1 activ conf	NFkB act	STAT3 act 2
O=C(c1ccc(F)cc1)N1CCN(C(=O)c2ccc([N+](=O)[O-])cc2)CC1	1.27	18.5	1	96.6	-2.8	-18.5	.	.	.
CC(=O)NNc1ncnc2c1cnn2-c1ccc(C)c(C)c1	1.04	-2.5	1	123.3	3.4	2.5	.	.	.
O=C(Nc1cccc(Cl)c1)Nc1ccc2c(c1)OCO2	2.24	-92.7	0.9	122.6	12.9	92.7	.	.	.
COc1cc(/C=N/OCC(=O)Nc2cc(C)cc(C)c2)ccc1OCc1ccc(Cl)cc1	4.1*	-102.1	0.9	152.1*	13.8	102.1	182.7*	131.9	112.7*
N#C/C(=C\c1ccc(N2CCOCC2)cc1)c1ccccc1	2.52	-207.7	0.6	173.5*	41.5	207.7*	225.7*	142.8*	108.5
CCc1ccc(-c2cc(N)n(-c3ccccc3)n2)cc1	10.6*	-241.8	0.2	172.2*	82.2*	241.8*	194.6*	145.6*	102.6
Cc1cccn2c1nc(=S)n2C(=O)c1ccco1	1.04	-146.7	0.1	208.5*	85.1*	146.7*	256.4*	175.7*	134.8*
Cc1ccc(NC(=O)c2cc3c(s2)CCCC3)cc1	8.81*	-119.2	0.6	160.4*	42.0	119.2	202.5*	153.8*	105.1
N#CC1=C(SCC(=O)c2ccccc2)NC2=C(C(=O)CCC2)C1c1ccco1 (stereo not given)	2.44	68.4*	1	155.7*	2.1	-68.4	165.7*	128.3	105.7
COc1cc(/C=N\Nc2nc3ccccc3[nH]2)cc(OC)c1OC	0.54	-1.8	0.8	84.7	22.4	1.8	.	.	.
CC(C)C(NC(=O)c1ccc(F)cc1)C(=O)OCC(=O)N1CC(=O)Nc2ccccc21 (stereo not given)	1.04	-7.7	1.1	99.4	-5.2	7.7	.	.	.
COCc1cc(C)n(CC(=O)OC)c(=O)c1C#N	1.09	2.2	1.1	104.6	-6.4	-2.2	.	.	.
COc1ccc2c(C)nc(Nc3nc(C)c(C)c(=O)[nH]3)nc2c1	1.95	-2.2	0.8	199.8*	20.6	2.2	173.5*	128.4	110.7*
Cc1ccc(-c2nc3cc(NC(=O)C(C)C)ccc3o2)cc1C	0.98	-160.5	0.4	194.9*	55.9*	160.5*	272.1*	92.6	73.3
